Laboratory results taken from ChEMBL document CHEMBL4007473, “Discovery of Potent and Orally Bioavailable GPR40 Full Agonists Bearing Thiophen-2-ylpropanoic Acid Scaffold” (J Med Chem, 2017).
Activity calls are given as the source filed them. The rule behind the calls is not given here.

Key:
[1] = Inhibition of hepatobiliary transporter in Sprague-Dawley rat sandwich-cultured rat hepatocytes assessed as decrease in d8-TCA by measuring biliary excretion index at 1 to 25 uM incubated for 15 mins followed by d8-TCA addition measured after 15 mins by LC-MS/MS analysis; assay type: ADME; conditions: 0.25 h
Method in brief: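 Sandwich-cultured hepatocytes from male SD rats exposed to compound 15 min in standard HBSS. Cells rinsed and pre-incubated 15 min at 37 ℃ in standard or Ca2+-free HBSS, then incubated 15 min with compound plus 1 µM d8-TCA. Washed with ice-cold PBS; cellular d8-TCA measured by LC-MS/MS. BEI = (A_HBSS – A_Ca-free)/A_HBSS × 100%.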

[2] = target: T1, Free fatty acid receptor 4 (Homo sapiens, UniProt Q5NUL3); experiment: Agonist activity at human GPR120 expressed in CHO cells assessed as increase in intracellular Ca2+ flux by Fluo 4-AM dye based assay; assay type: functional, cell-based
T1 sequence (Q5NUL3 whole entry): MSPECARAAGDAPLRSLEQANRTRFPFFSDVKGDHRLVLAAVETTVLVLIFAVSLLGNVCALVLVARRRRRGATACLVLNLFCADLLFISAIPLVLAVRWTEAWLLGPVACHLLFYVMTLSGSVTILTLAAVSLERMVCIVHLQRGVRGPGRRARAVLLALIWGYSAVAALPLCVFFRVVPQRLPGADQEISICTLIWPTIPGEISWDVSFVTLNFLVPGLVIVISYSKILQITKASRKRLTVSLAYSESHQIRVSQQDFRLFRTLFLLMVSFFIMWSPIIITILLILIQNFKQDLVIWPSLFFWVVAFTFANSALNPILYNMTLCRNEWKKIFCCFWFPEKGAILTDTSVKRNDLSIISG
Method in brief: (§1)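 CHO cells stably expressing hGPR40 or hGPR120, seeded and incubated overnight at 37 ℃, 5% CO2. Loaded 90 min with Fluo 4-AM (3 μM) and probenecid (2.5 mM) in HBSS/0.1% BSA, washed, equilibrated 10 min. Ca2+ read as change in 585/525 ratio before and after compound addition; EC50 and Emax fitted from curves, Emax relative to reference agonist 4; mean ± SD, three independent experiments.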

[3] = target: T2, Peroxisome proliferator-activated receptor gamma (Homo sapiens, UniProt P37231); experiment: Agonist activity at PPARgamma (unknown origin) expressed in HEK293T cells by luciferase reporter gene assay; assay type: cell-based
T2 sequence (P37231 whole entry): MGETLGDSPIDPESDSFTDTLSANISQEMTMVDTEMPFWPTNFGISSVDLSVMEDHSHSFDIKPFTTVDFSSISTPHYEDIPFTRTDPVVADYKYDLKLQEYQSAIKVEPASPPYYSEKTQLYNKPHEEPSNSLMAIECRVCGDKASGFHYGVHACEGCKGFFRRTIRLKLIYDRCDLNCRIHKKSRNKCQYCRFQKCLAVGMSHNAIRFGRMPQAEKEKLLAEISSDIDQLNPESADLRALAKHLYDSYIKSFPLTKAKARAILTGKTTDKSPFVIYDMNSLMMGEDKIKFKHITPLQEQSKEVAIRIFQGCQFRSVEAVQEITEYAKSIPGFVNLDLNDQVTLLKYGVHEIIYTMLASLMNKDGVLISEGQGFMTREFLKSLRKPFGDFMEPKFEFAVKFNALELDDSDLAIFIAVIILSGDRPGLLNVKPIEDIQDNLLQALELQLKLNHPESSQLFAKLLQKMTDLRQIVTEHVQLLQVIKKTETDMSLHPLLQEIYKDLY

Mus musculus = experiment: Antidiabetic activity in ICR mouse assessed as decrease in blood glucose AUC at 10 to 20 mg/kg, po administered 30 mins prior to glucose challenge measured 120 mins post dose by OGTT; assay type: functional, organism-based
Method in brief: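 Six-week-old male ICR mice fasted 16 h, n = 10 per group, dosed orally in 0.5% methylcellulose/20% PEG400 (10 or 20 mg/kg). Oral glucose load 2.5 g/kg by gavage 30 min later. Tail-vein glucose read at -30, 0, 30, 60, 90 and 120 min; AUC0-120 min computed and compared with vehicle.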

[4] = Oral bioavailability in Sprague-Dawley rat plasma at 10 mg/kg administered via gavage by LC/MS analysis; assay type: ADME, organism-based
Method in brief: (§2)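 Male SD rats (200 ± 20 g), acclimated 7 days, fasted overnight with water; n = 4 per route, 10 mg/kg by oral gavage or 1 mg/kg iv via tail vein. Plasma separated by centrifugation and stored at -80 ℃; drug measured by ESI triple-quadrupole LC-MS. Parameters from non-compartmental analysis, reported as mean ± SD. F = (AUCpo/Dosepo)/(AUCiv/Doseiv) × 100%.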

[5] = Cmax in Sprague-Dawley rat plasma at 1 mg/kg, iv by LC/MS analysis; assay type: ADME, organism-based; design: dose 1 mg/kg, route intravenous; method in brief: as §2
[6] = Cmax in Sprague-Dawley rat plasma at 10 mg/kg administered via oral gavage by LC/MS analysis; assay type: ADME, organism-based; design: dose 10 mg/kg, route oral; method in brief: as §2
[7] = AUC (0 to t) in Sprague-Dawley rat plasma at 1 mg/kg, iv by LC/MS analysis; assay type: ADME, organism-based; method in brief: as §2
[8] = AUC (0 to t) in Sprague-Dawley rat plasma at 10 mg/kg administered via oral gavage by LC/MS analysis; assay type: ADME, organism-based; method in brief: as §2
[9] = Half life in Sprague-Dawley rat plasma at 1 mg/kg, iv by LC/MS analysis; assay type: ADME, organism-based; method in brief: as §2
[10] = Half life in Sprague-Dawley rat plasma at 10 mg/kg administered via oral gavage by LC/MS analysis; assay type: ADME, organism-based; method in brief: as §2
[11] = Tmax in Sprague-Dawley rat plasma at 10 mg/kg administered via oral gavage by LC/MS analysis; assay type: ADME, organism-based; method in brief: as §2
[12] = Mean residence time (last) in Sprague-Dawley rat plasma at 1 mg/kg, iv by LC/MS analysis; assay type: ADME, organism-based; method in brief: as §2
[13] = Mean residence time (last) in Sprague-Dawley rat plasma at 10 mg/kg administered via oral gavage by LC/MS analysis; assay type: ADME, organism-based; method in brief: as §2
[14] = target: Free fatty acid receptor 1 (Mus musculus) (UniProt Q76JU9); experiment: Agonist activity at GPR40 in mouse MIN6 cells assessed as increase in 25 mM glucose-stimulated insulin secretion at 10 uM after 1 hr by ELISA; assay type: cell-based
Method in brief: (§3)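 MIN6 cells pre-incubated 2 h at 37 ℃ in KRBH buffer with 0.1% BSA, then stimulated 1 h at 37 ℃ with 2 mM or 25 mM glucose, alone or with test agents. Insulin secreted into supernatant quantified by ELISA; mean ± SD of four independent experiments, compared with DMSO.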

[15] = target: Free fatty acid receptor 1 (Mus musculus) (UniProt Q76JU9); experiment: Agonist activity at GPR40 in mouse MIN6 cells assessed as increase in 25 mM glucose-stimulated insulin secretion at 300 nM after 1 hr by ELISA; assay type: cell-based; method in brief: as §3
[16] = target: Free fatty acid receptor 1 (Mus musculus) (UniProt Q76JU9); experiment: Agonist activity at GPR40 in mouse MIN6 cells assessed as increase in 2 mM glucose-stimulated insulin secretion at 0.1 to 3 uM after 1 hr by ELISA; assay type: cell-based; method in brief: as §3
[17] = target: T3, Free fatty acid receptor 1 (Homo sapiens, UniProt O14842); experiment: Agonist activity at human GPR40 expressed in HEK293T cells transfected with 0.05 ug of GPR40 expression plasmid assessed as increase in intracellular Ca2+ flux by Fluo 4-AM dye based assay; assay type: functional, cell-based; conditions: HEK-293T
Method in brief: (§4)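 Plasmid titration: HEK293T cells transiently transfected with 5 μg or 0.05 μg hGPR40 expression plasmid, plated on poly-D-lysine and held 24 h. Loaded with Fluo 4-AM (3 μM) and probenecid (2.5 mM) in HBSS/0.1% BSA for 90 min, washed, equilibrated 10 min. Ca2+ response measured as change in 585/525 ratio after compound addition; mean ± SD of three experiments.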

[18] = target: T3, Free fatty acid receptor 1; experiment: Agonist activity at human GPR40 expressed in CHO cells assessed as increase in intracellular Ca2+ flux by Fluo 4-AM dye based assay relative to 3-(4-((2',6'-dimethylbiphenyl-3-yl)methoxy)phenyl)propanoic acid; assay type: functional, cell-based; method in brief: as §1
[19] = target: T3, Free fatty acid receptor 1; experiment: Agonist activity at human GPR40 expressed in HEK293T cells transfected with 5 ug of GPR40 expression plasmid assessed as increase in intracellular Ca2+ flux by Fluo 4-AM dye based assay; assay type: functional, cell-based; conditions: HEK-293T; method in brief: as §4
[20] = target: T3, Free fatty acid receptor 1; experiment: Agonist activity at human GPR40 expressed in CHO cells assessed as increase in intracellular Ca2+ flux by Fluo 4-AM dye based assay; assay type: functional, cell-based

T3 sequence (O14842 whole entry): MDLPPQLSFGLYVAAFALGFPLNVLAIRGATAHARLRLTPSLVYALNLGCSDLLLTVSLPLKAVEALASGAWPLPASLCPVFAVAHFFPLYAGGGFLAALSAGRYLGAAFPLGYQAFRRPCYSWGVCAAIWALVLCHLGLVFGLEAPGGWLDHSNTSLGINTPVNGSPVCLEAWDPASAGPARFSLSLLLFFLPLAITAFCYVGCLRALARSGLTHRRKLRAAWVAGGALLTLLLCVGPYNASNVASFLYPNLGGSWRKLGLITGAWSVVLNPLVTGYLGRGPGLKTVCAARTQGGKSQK
Free fatty acid receptor 1 (Mus musculus), sequence (Q76JU9 whole entry): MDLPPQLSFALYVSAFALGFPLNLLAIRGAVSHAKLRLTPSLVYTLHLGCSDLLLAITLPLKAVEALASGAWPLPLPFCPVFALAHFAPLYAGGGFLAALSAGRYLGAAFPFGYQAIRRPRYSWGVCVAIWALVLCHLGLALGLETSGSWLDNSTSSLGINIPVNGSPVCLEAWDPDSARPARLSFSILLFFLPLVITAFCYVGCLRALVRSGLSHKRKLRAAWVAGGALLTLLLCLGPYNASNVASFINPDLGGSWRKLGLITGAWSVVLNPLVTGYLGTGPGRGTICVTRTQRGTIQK

Structure (SMILES): CC#C[C@@H](CC(=O)O)c1ccc(OCc2cccc(-c3c(C)cc(OCCCS(C)(=O)=O)cc3C)c2)s1
- Activity [1]: Not Active
- EC50 [2]: > 10 µM
- EC50 [3]: > 10 µM
- Activity (Mus musculus): Active
- bioavailability [4]: 13.3%
- Cmax [5]: 2180 ng/mL
- Cmax [6]: 834 ng/mL
- AUC(0-t) [7]: 3320 ng·h/mL
- AUC(0-t) [8]: 4420 ng·h/mL
- half-life [9]: 228 min
- half-life [10]: 234 min
- Tmax [11]: 1 h
- MRT last [12]: 3.2 h
- MRT last [13]: 5 h
- Activity [14]: Active
- Activity [15]: Active
- Activity [16]: inactive
- Activity [17]: Active
- Emax [18]: 244%
- Activity [19]: Active
- EC50 [20]: 81 nM
